Measured values from ChEMBL document CHEMBL1177712, “Synthesis and characterization of in vitro and in vivo profiles of hydroxybupropion analogues: aids to smoking cessation” (J Med Chem, 2010).
The source made the active and inactive calls.

Key:
[1] = biological target: Sodium-dependent dopamine transporter (Homo sapiens, UniProt Q01959); assay: Inhibition of [3H]dopamine reuptake at human DAT expressed in HEK293 cells after 90 mins by scintillation counting; type: cell-based
Outline: (§1)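 Uptake of [³H]DA or [³H]NE was measured in HEK293 cells stably expressing human DAT or NET. Values are from three independent experiments, each run in triplicate.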

[2] = biological target: Sodium-dependent noradrenaline transporter (Homo sapiens, UniProt P23975); assay: Inhibition of [3H]norepinephrine reuptake at human NET expressed in HEK293 cells after 90 mins by scintillation counting; type: cell-based; outline: as §1
[3] = biological target: Sodium-dependent serotonin transporter (Homo sapiens, UniProt P31645); assay: Inhibition of [3H]serotonin reuptake at human SERT expressed in HEK293 cells after 90 mins by scintillation counting; type: cell-based
[4] = biological target: Neuronal acetylcholine receptor; alpha4/beta2 (Homo sapiens, UniProt P17787+P43681); assay: Agonist activity at alpha4beta2 nicotinic receptor in human SH-EP1 cells assessed as induction of radiolabeled Rb+ influx at 0.005 to 100 uM by liquid scintillation counting; type: functional, cell-based
Outline: (§2)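 Cells were labelled with ⁸⁶Rb⁺ for at least 4 h, then exposed for 5 min in efflux buffer (pH 7.4) to test ligand alone at ~5 nM to 100 μM. The lines were TE671/RD (muscle α1β1γδ), SH-SY5Y (α3β4*) and transfected SH-EP1-hα4β2 or -hα4β4. Efflux was Cerenkov-counted. Non-specific efflux was subtracted, and results were normalized to specific efflux from carbamylcholine (1 mM; 3 mM for SH-SY5Y).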

[5] = biological target: T1, Neuronal acetylcholine receptor; alpha4/beta4 (Homo sapiens, UniProt P30926+P43681); assay: Agonist activity at alpha4beta4 nicotinic receptor in human SH-EP1 cells assessed as induction of radiolabeled Rb+ influx at 0.005 to 100 uM by liquid scintillation counting; type: functional, cell-based; outline: as §2
[6] = biological target: T1, Neuronal acetylcholine receptor; alpha4/beta4; assay: Antagonist activity at alpha4beta4 nicotinic receptor in human SH-EP1 cells assessed as inhibition varbamylcholine-induced radiolabeled Rb+ influx at by liquid scintillation counting; type: functional, cell-based
Outline: (§3)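 ⁸⁶Rb⁺-loaded human cells were given a 5-min efflux with carbamylcholine at EC₈₀–EC₉₀ plus graded test ligand. Non-specific efflux, taken with 100 μM mecamylamine or buffer, was subtracted. IC₅₀ came from a Hill fit of three independent experiments, with SEM given as a multiplication factor.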

[7] = biological target: Acetylcholine receptor; alpha1/beta1/delta/gamma (Homo sapiens, UniProt P02708+P07510+P11230+Q07001); assay: Antagonist activity at alpha-1-beta-1-gamma-delta nicotinic receptor in human TE671 cells assessed as inhibition varbamylcholine-induced radiolabeled Rb+ influx at by liquid scintillation counting; type: functional, cell-based, TE-671; outline: as §3
SH-SY5Y = assay: Selectivity ratio of IC50 for alpha3beta4 nicotinic receptor in human SH-SY5Y cells to IC50 for IC50 for human NET; type: cell-based
SH-EP1 = assay: Selectivity ratio of IC50 for alpha4beta2 nicotinic receptor in human SH-EP1 cells to IC50 for IC50 for human NET; type: cell-based
Mus musculus [8] = assay: Smoke cessation activity in sc dosed ICR mouse assessed as inhibition of nicotine-induced antinociception administered 15 mins before nicotine challenge measured after 5 mins of nicotine infusion by hotplate assay; type: functional, organism-based
Outline: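 Male ICR mice (20–25 g) were pretreated with saline or test drug 15 min before nicotine at 2.5 mg/kg sc. They were tested 5 min later on a 55 °C hot plate (40 s cutoff), and the result was expressed as %MPE. AD₅₀ came from at least four doses, with at least 8 mice per dose.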

Mus musculus [9] = assay: Smoke cessation activity in sc dosed ICR mouse assessed as inhibition of nicotine-induced antinociception administered 15 mins before nicotine challenge measured after 5 mins of nicotine infusion by tail-flick assay; type: functional, organism-based
Outline: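 Radiant-heat tail-flick latency was read 5 min later (10 s cutoff; baseline 2–4 s) and expressed as %MPE. AD₅₀ came from at least four doses, with at least 8 mice per dose.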

Mus musculus [10] = assay: Smoke cessation activity in sc dosed ICR mouse assessed as inhibition of nicotine-induced increase in locomotor activity administered 15 mins before nicotine challenge measured after 5 mins of nicotine infusion; type: functional, organism-based
Mus musculus [11] = assay: Smoke cessation activity in sc dosed ICR mouse assessed as inhibition of nicotine-induced hypothermia administered 15 mins before nicotine challenge measured after 30 mins of nicotine infusion; type: functional, organism-based
Outline: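 Male ICR mice (20–25 g) were pretreated with test drug or saline 15 min before nicotine at 2.5 mg/kg sc. Rectal temperature was taken before and 30 min after nicotine, and the change was calculated. Room temperature was 21–24 °C. AD₅₀ came from at least four doses, with at least 8 mice per dose.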

Mus musculus [12] = assay: Toxicity in sc dosed ICR mouse assessed occurrence of sedation; type: organism-based; conditions: in vivo
Mus musculus [13] = assay: Toxicity in sc dosed ICR mouse assessed occurrence of convulsion; type: organism-based; conditions: in vivo

T1 sequence (P30926 whole entry): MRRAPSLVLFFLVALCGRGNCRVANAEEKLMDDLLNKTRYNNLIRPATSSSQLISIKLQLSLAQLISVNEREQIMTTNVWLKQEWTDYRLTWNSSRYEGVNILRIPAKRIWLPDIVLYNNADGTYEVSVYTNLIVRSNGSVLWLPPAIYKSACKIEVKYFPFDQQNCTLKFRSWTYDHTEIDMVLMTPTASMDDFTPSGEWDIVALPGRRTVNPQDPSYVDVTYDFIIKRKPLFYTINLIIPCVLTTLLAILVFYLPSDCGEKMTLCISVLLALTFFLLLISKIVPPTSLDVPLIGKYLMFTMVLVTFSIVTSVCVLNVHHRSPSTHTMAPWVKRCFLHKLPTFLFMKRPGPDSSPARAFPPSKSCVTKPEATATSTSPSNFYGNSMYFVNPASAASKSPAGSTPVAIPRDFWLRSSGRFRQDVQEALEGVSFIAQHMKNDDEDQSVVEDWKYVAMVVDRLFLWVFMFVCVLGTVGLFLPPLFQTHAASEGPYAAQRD
T1 sequence (P43681 whole entry): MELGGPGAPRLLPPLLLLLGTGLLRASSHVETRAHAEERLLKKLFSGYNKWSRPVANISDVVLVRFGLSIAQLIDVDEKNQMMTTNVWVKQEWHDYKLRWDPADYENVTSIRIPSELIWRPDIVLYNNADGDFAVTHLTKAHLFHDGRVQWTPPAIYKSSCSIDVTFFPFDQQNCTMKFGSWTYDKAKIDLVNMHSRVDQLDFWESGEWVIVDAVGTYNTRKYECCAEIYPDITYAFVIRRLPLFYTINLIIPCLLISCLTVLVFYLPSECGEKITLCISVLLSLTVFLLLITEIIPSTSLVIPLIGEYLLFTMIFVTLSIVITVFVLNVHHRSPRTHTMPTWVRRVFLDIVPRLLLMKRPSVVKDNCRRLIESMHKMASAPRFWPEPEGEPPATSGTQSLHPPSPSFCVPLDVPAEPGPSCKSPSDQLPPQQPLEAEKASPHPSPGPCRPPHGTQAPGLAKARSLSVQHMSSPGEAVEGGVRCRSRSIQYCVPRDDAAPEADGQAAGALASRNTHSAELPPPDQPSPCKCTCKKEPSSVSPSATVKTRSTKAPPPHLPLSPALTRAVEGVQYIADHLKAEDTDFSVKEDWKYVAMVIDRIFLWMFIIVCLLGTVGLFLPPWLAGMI
Chain of Sodium-dependent dopamine transporter (Q01959 whole entry): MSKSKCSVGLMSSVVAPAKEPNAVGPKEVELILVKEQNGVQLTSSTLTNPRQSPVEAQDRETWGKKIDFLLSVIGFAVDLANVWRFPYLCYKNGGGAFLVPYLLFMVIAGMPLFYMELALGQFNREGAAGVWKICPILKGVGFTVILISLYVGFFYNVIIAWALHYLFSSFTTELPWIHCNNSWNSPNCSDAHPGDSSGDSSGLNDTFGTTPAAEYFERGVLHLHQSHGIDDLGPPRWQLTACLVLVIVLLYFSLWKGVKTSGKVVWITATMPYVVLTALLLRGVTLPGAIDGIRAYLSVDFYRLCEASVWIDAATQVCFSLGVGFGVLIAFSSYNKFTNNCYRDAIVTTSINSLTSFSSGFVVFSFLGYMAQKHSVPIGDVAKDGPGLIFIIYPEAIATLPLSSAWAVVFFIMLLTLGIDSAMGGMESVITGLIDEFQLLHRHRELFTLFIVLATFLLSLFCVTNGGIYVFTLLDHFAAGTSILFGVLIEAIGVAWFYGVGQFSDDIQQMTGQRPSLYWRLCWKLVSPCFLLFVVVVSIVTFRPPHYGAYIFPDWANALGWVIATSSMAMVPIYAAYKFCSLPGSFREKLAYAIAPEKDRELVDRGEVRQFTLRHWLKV
Chain of Sodium-dependent noradrenaline transporter (P23975 whole entry): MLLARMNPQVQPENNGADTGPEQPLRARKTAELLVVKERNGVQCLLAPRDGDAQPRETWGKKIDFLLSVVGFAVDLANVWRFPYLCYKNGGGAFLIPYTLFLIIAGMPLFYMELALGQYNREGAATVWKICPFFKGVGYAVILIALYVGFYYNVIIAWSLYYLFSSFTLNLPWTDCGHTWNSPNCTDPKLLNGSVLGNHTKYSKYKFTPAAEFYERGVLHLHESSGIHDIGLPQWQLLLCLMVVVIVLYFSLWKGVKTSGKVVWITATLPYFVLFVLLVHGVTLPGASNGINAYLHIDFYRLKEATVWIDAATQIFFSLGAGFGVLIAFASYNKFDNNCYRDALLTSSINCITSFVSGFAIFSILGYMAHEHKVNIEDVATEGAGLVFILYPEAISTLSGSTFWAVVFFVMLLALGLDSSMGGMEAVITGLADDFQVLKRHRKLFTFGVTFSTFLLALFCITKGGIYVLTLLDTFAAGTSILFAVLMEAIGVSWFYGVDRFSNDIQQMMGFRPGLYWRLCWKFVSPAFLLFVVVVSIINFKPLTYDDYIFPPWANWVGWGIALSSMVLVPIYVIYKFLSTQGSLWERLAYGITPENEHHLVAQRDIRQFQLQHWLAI
Chain of Acetylcholine receptor; alpha1/beta1/delta/gamma (P02708 whole entry): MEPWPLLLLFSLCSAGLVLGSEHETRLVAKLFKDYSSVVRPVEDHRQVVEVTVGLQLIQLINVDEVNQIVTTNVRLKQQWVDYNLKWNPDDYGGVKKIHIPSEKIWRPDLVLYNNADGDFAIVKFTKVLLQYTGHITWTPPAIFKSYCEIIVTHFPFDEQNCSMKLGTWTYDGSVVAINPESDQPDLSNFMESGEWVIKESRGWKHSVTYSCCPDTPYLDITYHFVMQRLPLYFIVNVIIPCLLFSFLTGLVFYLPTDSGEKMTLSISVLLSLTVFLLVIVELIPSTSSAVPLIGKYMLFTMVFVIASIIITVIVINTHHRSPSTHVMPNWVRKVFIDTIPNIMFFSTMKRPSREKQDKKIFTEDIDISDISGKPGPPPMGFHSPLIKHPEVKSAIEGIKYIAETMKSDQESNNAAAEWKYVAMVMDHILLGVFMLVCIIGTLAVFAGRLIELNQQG
Chain of Acetylcholine receptor; alpha1/beta1/delta/gamma (P07510 whole entry): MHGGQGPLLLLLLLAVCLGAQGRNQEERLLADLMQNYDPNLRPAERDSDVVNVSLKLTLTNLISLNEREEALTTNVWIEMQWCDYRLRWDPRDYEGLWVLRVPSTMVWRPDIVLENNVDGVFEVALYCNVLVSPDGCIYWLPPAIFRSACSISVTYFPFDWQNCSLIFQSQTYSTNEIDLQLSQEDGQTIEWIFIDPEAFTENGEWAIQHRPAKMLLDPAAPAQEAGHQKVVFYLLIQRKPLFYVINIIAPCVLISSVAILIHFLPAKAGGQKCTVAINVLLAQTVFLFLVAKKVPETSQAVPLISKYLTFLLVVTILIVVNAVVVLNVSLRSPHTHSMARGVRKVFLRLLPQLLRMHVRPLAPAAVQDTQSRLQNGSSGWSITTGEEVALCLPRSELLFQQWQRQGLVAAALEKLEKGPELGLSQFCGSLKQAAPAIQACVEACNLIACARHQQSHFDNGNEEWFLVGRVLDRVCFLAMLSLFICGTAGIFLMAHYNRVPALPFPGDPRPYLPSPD
Chain of Acetylcholine receptor; alpha1/beta1/delta/gamma (P11230 whole entry): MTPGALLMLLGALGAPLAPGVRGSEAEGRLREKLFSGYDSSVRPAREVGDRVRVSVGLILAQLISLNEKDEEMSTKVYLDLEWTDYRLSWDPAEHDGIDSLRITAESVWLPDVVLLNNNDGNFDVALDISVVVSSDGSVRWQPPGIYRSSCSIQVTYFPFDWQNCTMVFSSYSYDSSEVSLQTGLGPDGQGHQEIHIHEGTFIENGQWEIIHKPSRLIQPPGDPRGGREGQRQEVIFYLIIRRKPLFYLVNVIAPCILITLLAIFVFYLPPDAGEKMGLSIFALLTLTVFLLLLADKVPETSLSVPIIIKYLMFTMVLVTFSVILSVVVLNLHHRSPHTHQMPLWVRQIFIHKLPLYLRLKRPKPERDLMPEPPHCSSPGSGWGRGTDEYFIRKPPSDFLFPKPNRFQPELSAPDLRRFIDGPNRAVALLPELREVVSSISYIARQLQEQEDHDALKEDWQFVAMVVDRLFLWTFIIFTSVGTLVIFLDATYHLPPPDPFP
Chain of Acetylcholine receptor; alpha1/beta1/delta/gamma (Q07001 whole entry): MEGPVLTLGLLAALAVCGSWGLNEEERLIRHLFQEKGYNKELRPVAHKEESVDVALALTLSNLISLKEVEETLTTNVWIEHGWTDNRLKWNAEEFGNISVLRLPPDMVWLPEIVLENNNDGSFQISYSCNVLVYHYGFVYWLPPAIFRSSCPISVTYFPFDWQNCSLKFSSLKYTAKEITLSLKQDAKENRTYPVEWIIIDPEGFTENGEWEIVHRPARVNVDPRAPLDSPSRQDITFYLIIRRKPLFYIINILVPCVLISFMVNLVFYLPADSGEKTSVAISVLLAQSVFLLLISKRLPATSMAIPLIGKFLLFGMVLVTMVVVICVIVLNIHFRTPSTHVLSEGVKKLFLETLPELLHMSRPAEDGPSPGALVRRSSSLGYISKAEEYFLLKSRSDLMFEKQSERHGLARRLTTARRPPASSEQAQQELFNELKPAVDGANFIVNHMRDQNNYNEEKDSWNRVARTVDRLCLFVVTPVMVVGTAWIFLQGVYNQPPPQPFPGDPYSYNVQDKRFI
Chain of Sodium-dependent serotonin transporter (P31645 whole entry): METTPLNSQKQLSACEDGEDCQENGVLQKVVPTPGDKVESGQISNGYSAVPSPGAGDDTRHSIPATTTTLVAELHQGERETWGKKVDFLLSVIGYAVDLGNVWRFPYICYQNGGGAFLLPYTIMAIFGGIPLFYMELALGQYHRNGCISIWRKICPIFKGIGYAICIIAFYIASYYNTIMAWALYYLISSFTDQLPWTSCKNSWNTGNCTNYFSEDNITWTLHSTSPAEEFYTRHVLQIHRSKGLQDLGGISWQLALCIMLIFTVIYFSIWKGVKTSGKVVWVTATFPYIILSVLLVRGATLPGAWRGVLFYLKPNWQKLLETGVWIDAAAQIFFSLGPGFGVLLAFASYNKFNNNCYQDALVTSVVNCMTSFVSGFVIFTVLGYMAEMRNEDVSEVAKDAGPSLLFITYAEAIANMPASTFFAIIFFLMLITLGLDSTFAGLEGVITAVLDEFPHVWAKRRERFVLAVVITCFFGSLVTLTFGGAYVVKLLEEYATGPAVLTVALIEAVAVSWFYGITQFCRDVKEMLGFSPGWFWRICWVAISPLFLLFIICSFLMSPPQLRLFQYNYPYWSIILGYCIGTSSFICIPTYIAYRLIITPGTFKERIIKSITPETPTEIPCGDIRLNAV

SMILES: CCC[C@@H]1NC(C)(C)CO[C@@]1(O)c1cccc(Cl)c1
- IC50 [1]: 30 nM
- IC50 [2]: 31 nM
- IC50 [3]: 4.13 µM
- Activity [4]: inactive
- Activity [5]: inactive
- IC50 [6]: 18 µM
- IC50 [7]: 10 µM
- Ratio IC50 (SH-SY5Y): 154
- Ratio IC50 (SH-EP1): 240
- IC50 (Mus musculus [8]): > 15 mg/kg
- IC50 (Mus musculus [9]): 0.004 mg/kg
- IC50 (Mus musculus [10]): 4.7 mg/kg
- IC50 (Mus musculus [11]): > 15 mg/kg
- Activity (Mus musculus [12]): Non-toxic
- Activity (Mus musculus [13]): Non-toxic
